# Measurements reported in ChEMBL document CHEMBL4513216, “Probing the Open Global Health Chemical Diversity Library for Multistage-Active Starting Points for Next-Generation Antimalarials” (ACS Infect Dis, 2020).
# Experiment: Toxicity liver stage against HepG2, at 10uM
# Format: cell-based
# Parameters: test concentration 10 uM, cell line HepG2-A16-CD81EGFP
# Conditions: human, HepG2-A16-CD81EGFP cells; read-out: INHIBITION
# How it was run: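 Uninfected HepG2-A16-CD81EGFP cells, 3 × 10^3 per well, 1536-well, plated on prespotted compound at 10 μM final, parasite-free screening media added to match infected plates; puromycin 10 μM positive, DMSO 0.5% negative; run in parallel with 48 h PbLuc assay at 37 °C, 5% CO2; viability by CellTiter-Glo luminescence, normalized to controls.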
row,Compound,cytotoxicity at 10 µM [%]
1,O=C(NC[C@H]1OC[C@@H](NC2CCC2)[C@@H]1O)Nc1ccccc1,-4.16
2,Cc1cccc(CNC[C@H]2COCc3nc4cccnc4n32)n1,-1.79
3,COC(=O)c1cccc(C(=O)NCc2ccco2)n1,7.44
4,O=C(Nc1cccnc1-n1cc(Cl)cn1)C1CC1,-42.7
5,Cc1cc(C)nc(NCCC(=O)NCCn2ccc3ccccc32)n1,-34.2
6,COc1ccc(S(=O)(=O)NCCCc2ccc(N(C)C)cc2)cc1Cl,-0.399
7,COc1ccc(F)cc1S(=O)(=O)NCCn1cnc(C)cc1=O,-6.49
8,NC(=O)C1CCN(c2nc3nccc(-c4ccncc4)c3c(=O)[nH]2)CC1,6.09
9,COCCC(=O)N1C[C@@H]2COC[C@]2(COCc2cccnc2)C1,-4.23
10,CCC(=O)N1CCN(c2ncnc3cc4c(cc23)OCCO4)CC1,10.2
11,CN1CCN(c2ncc3c(=O)n(Cc4ccco4)ccc3n2)CC1,-15.1
12,Cc1noc(C)c1CC(=O)N1CC[C@@](C)(O)[C@H](Oc2ccccc2)C1,0.935
13,COc1ccc2c(c1)C(=O)NC1(CC2)CCN(Cc2ccccc2)C1 (centres undefined),0.585
14,COc1ccc(C(C)NCc2cscn2)cc1Cn1cccn1 (centres undefined),3.01
15,CCN(CCNS(=O)(=O)N1CCOCC1)C(=O)OC(C)(C)C,19.9
16,CC(NC(=O)CN1CCN(Cc2ccc(Br)s2)CC1)c1ccccc1 (centres undefined),8.44
17,N#Cc1ccc(F)c(CN2CCc3sccc3C2)c1,-3.09
18,CN(CCOCC1CC1)C(=O)Nc1ccc([S+](C)[O-])c(F)c1 (centres undefined),-1.7
19,NS(=O)(=O)CCCNC(=O)c1cnc(-c2ccsc2)s1,-9.59
20,COC(=O)c1cccc(CNC(=O)NCCC(F)(F)F)c1,-0.247
21,COc1ccc(C)nc1NC(=O)Cc1c(C)nn(C)c1C,-0.302
22,N#Cc1ccc(NCC(=O)Nc2ccn(Cc3cccnc3)n2)cc1,-11.2

row,Compound,cytotoxicity at 10 µM [%]
1,O=C(NCC1CC1)C1CCCN(c2cccc(C(F)(F)F)n2)C1 (centres undefined),8.21
2,CCc1nc(C(=O)N(CC)CC(=O)N(C)C)nn1-c1ccccc1Cl,5.25
3,CC(C)N(CCSc1ncnc2[nH]ncc12)C(C)C,0.25
4,Cc1ccc(C(=O)O)cc1S(=O)(=O)N(C)c1cccc(C#N)c1,10.6
5,CC(C)c1noc(CCC(=O)Nc2cc(C(F)(F)F)c[nH]c2=O)n1,-0.387
6,CC(=O)N(c1ccc(C)cc1)c1nc(CN2CCCCC2C)cs1 (centres undefined),-5.65
7,N#Cc1cc(N2CCC(CS(N)(=O)=O)CC2)c2ccccc2n1,-11.4
8,CC(c1cccnc1)N1CCN(CCCC#N)CC1 (centres undefined),10.3
9,O=C1CC(N(C(=O)CCc2c[nH]c3ccccc23)C2CC2)C(=O)N1 (centres undefined),0.247
10,CN(C(=O)CCNC(=O)C1COc2ccccc21)c1ccccc1 (centres undefined),-7.53
11,CC(C)C(c1cccnc1)N(C)C(=O)Cc1c(F)cccc1F (centres undefined),-0.595
12,COc1ccc(CNc2cccnc2-n2cccn2)c(OC)c1OC,5.69
13,CN1CC(C(=O)NCc2ccc(OCc3cccnc3)cc2)CC1=O (centres undefined),17.7
14,Cc1nccc(CNS(=O)(=O)N(C)Cc2ccc(Cl)cc2)n1,29.5
15,COC1CCN(CCNc2ncc(Br)cc2C)CC1,-13.9
16,CN(C)C(CNC(=O)NCCc1cccc(O)c1)c1ccco1 (centres undefined),-4.36
17,CCCS(=O)(=O)N1CCC(NC(=O)c2cc(C)c(CC)s2)CC1,18.4
18,CS(=O)(=O)NCC(=O)N1CCCC1c1noc(C2CC2)n1 (centres undefined),14.2
19,CCCNC(=O)CNc1cc(C(=O)N2CCSCC2)ccc1C,-5.91
20,O=C(CN1CCCCCCC1=O)NCc1ccccn1,-15.3
21,CN(C)S(=O)(=O)N1CCC(Oc2ccc(C#N)cc2)CC1,3.96
22,Cc1cccc(N2CCOCC3(C2)CN(c2cccnc2)C(=O)CO3)n1 (centres undefined),-4.96

row,Compound,cytotoxicity at 10 µM [%]
1,O=C(c1ccc2[nH]ccc2c1)N1CCn2cc(CN3CCCC3)nc2C1,-78.2
2,CC(=O)N1CCCC2(C1)CN(C(=O)Cc1ccccc1)CCO2 (centres undefined),-83.9
3,O=C(c1cnccn1)N1CCC2(CC1)CC(Oc1ccccc1)CO2 (centres undefined),2.74
4,c1ccc2c(c1)CC(N1CCCC(NCc3cccc4nonc34)C1)C2 (centres undefined),-1.98
5,COc1cc(OC)c(-c2nc3c([nH]2)c(C2CC2)nn3C)cc1OC,-5.02
6,CC(=O)N[C@@H]1CN(S(=O)(=O)Cc2ccccc2)C[C@H]1C(C)C,-5.61
7,Cc1cc(CN2CCN(CC3CC3)[C@@H]3CS(=O)(=O)C[C@@H]32)ccc1F,-1.37
8,O=C(N1CC(c2cccnc2)C1)C1(c2ccc(F)cc2)CCOCC1,-14.5
9,CC[C@H](C)[C@@H](CO)NC(C)Cc1ccc(C)cc1 (some centres undefined),-4.48
10,CC(=O)N1CCc2c(nc(N(C)C)nc2N(C)CC2CCCO2)C1 (centres undefined),1.9
11,O=C(O)C1c2nc[nH]c2CCN1Cc1cc(-c2ccccc2)no1 (centres undefined),-11.4
12,CC(C)[C@@H]1CN(c2ncc(F)cn2)C[C@H]1NS(=O)(=O)N(C)C,14
13,Cc1noc(C)c1C(=O)N(Cc1ccsc1)CC1CCCO1 (centres undefined),3.91
14,CS(=O)(=O)N[C@H]1CN(C(=O)CCc2ccc(=O)[nH]n2)C[C@@H]1C1CC1,1.56
15,Cc1cc(N2CCC(c3ncc[nH]3)CC2)c2ccccc2n1,-9.74
16,CCOC(=O)CNC(=O)N1CCc2onc(-c3ccc(Cl)cc3)c2C1,-43.4
17,CN(Cc1noc2c1CCCC2)C(=O)Cn1c(=O)cnc2ccccc21,-38.9
18,O=C1CCCN1CCC1CCN(C2CCCNC2)CC1 (centres undefined),2.37
19,Cc1cc(C2CCC2)nc(N(C)Cc2cc(-c3ccccn3)no2)n1,21.2
20,Cc1nccn1CCN(C)C(=O)c1cn(CC2CCCCC2)nn1,-1.84
21,O=C(c1ccc2cccnc2n1)N(Cc1ccsc1)CC1CCCO1 (centres undefined),-15.1
22,OC1(CN2CCN(c3cccc(C(F)(F)F)c3)CC2)CNCCOC1 (centres undefined),-5.13

row,Compound,cytotoxicity at 10 µM [%]
1,C[C@@H]1CN(C(=O)C2(N3CCCCC3)Cc3ccccc3C2)C[C@H](C)O1,-0.238
2,CN1CCCN(c2nccc(-c3cc(C(=O)O)ccn3)n2)CC1,13.1
3,CC(C)COc1cccc(-c2nc3c([nH]2)CCNC3)c1,4.48
4,CN(CC(=O)N1CC(C)(C)[C@](O)(C2CC2)C1)Cc1ccncc1,-44.1
5,Cc1nn2c(N3CCC(O)CC3)cc(-c3ccccc3)nc2c1C,-6.54
6,CN(C)C(=O)c1cccc(CN2CCOC(Cn3cncn3)C2)c1 (centres undefined),-3.75
7,CC(C)c1nccn1C1CCCN(C(=O)c2nccnc2N)C1 (centres undefined),0.0264
8,CCc1nc(C2CCCN2Cc2nnc(C3CCC3)o2)no1 (centres undefined),1.48
9,Cc1ccccc1CC(=O)N1CCOCC1c1c(C)n[nH]c1C (centres undefined),-5.6
10,CCNc1cc2c(nn1)CCN(C(=O)c1ccc(C(N)=O)cc1)C2,-15.6
11,Cn1cc(C2CCCN2Cc2cscn2)cn1 (centres undefined),4.24
12,CCCNC(=O)C1CCN(Cc2csc(C(C)C)n2)CC1,-19.5
13,Cc1nc(C)n(CC2CCCCN2CCOc2ccc(C#N)cc2)n1 (centres undefined),-6.79
14,Cc1nc(C)n(CC2CN(CCOc3ccc(C#N)cc3)CCO2)n1 (centres undefined),-2.69
15,O=C(CCc1cc(F)ccc1F)NS(=O)(=O)c1ccc2c(c1)OCCO2,-18.8
16,Cc1cn2nc(N3CCN(Cc4nc(C(C)C)no4)CC3)sc2n1,-7.27
17,CC(C)c1nc(C2CCCN2C(=O)c2cnc[nH]2)no1 (centres undefined),-6.49
18,NC(=O)COc1cccc(C(=O)N2CCCC(n3ccnc3)C2)c1 (centres undefined),-9.63
19,O=C(CN1CCN(C(=O)Cc2ccc3c(c2)OCCO3)CC1)NC1CC1,-2.35
20,CC(CCc1ccccc1)NC(=O)Nc1cnn(CC(N)=O)c1 (centres undefined),1.64
21,CSc1ccc(Cl)c(C(=O)N2CCCC(CNS(C)(=O)=O)C2)c1 (centres undefined),-5.92
22,NC(=O)C1CCC(NC(=O)COc2ccc(Cl)c(Cl)c2)CC1 (centres undefined),-12.5

row,Compound,cytotoxicity at 10 µM [%]
1,CC(C)COC(C)C(=O)NCc1ccc(N(C)C)cc1 (centres undefined),2.53
2,O=C(NCCS(=O)(=O)N1CCc2ccccc21)c1c(O)cc(F)cc1F,0.217
3,Cc1nc(NCc2ccc(F)cc2)cc(C2CCCN2)n1 (centres undefined),-3.27
4,Cc1cnc(CCNc2cccc(CC3CCCNC3)n2)s1 (centres undefined),-3.02
5,Cc1nccn1CCCn1cncc1-c1ccc2c(c1)CCCN2C,-4.7
6,Cc1ncnc2c1CCN(Cc1ccc3c(c1)OCO3)CC2,-9.23
7,CO[C@H]1CCN(Cc2ccoc2)C[C@@H]1Cc1ccccc1,-11.9
8,O=C(c1cnccn1)N1C[C@@H]2CCN(c3cccnc3)C[C@@H]2C1,-65.8
9,Cc1ncccc1NC(=O)[C@@H]1CCO[C@@H]2CCN(c3ccccc3)C[C@@H]21,6.7
10,O=C(N1CCCC1)N1CCC2(CC1)COCCN(Cc1cccnc1)C2,-77.3
11,c1coc(CN2C[C@@H]3OCCN(CC4CCCO4)[C@@H]3C2)c1 (some centres undefined),-83.1
12,Cc1ccc(CN2CCn3c(C(=O)N(C)C)cnc3C2)cc1,-68.9
13,COc1ccc(C[C@H]2CN(C(=O)CN(C)C)CC[C@H]2OC)cc1,3.96
14,CN1CC(=O)N(c2ccccc2)CC12CCN(CCO)C2 (centres undefined),3.16
15,O=C(C1CC(F)(F)C1)N1C[C@@H]2CN(Cc3ccsc3)CCO[C@@H]2C1,-93.5
16,O=C(c1cccnc1)N1CCc2ncnc(N3CCOCC3)c2CC1,-79.3
17,COc1ncccc1CN1CCC2(CC1)CN(c1ccccn1)CCO2,-6.6
18,CN(Cc1ccco1)C[C@H]1OC[C@@H]2CCN(Cc3cccnc3)C[C@@H]21,-7.9
19,Cc1ccoc1C(=O)N1C[C@H]2CCC[C@@]2(COCc2ccncc2)C1,9.56
20,Cc1ccc(NC(=O)Nc2c(O)c3ccccc3oc2=O)cc1,3.21
21,CCOc1ccccc1CCn1cc2[nH]cccc-2c1=O,13.6
